The IC50 is the concentration that inhibits the measured activity by half.

Among the data in ChEMBL document CHEMBL1134510, “Adenosine analogues as selective inhibitors of glyceraldehyde-3-phosphate dehydrogenase of Trypanosomatidae via structure-based drug design” (J Med Chem, 2001) are IC50 and EC50 values, retold here.

The target of assay [1] is Glyceraldehyde-3-phosphate dehydrogenase, glycosomal (Leishmania mexicana, UniProt Q27890). In words: Inhibitory activity against Leishmania mexicana GAPDH. The gist of the method:
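Spectrophotometric GAPDH assay at 23 °C in 0.10 M triethanolamine/HCl pH 7.5, read as NADH formation at 340 nm. Final: 5.0 mM MgSO4, 1.0 mM EDTA, 12.8 mM KH2PO4, 1.0 mM DTT, 1.0 mM NaN3, 0.45 mM NAD+, 1.87 mM fresh glyceraldehyde-3-phosphate, 5% DMSO-d6. Started with enzyme. Initial rates 0–2 min as % of control. IC50 from ≥5 concentrations (≤50 µM) or extrapolated from ≥3.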

Assay [2] in a line: In vitro inhibition of rabbit muscle GAPDH. Also on record: species or system Oryctolagus cuniculus. The gist of the method: (§1)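 Spectrophotometric assay at 23 °C in 0.10 M triethanolamine/HCl, pH 7.5. Enzyme starts the reaction and inhibitors are in 5% DMSO-d₆. Initial rates over 0–2 min are compared with control. IC50 comes from ≥5 concentrations, or is extrapolated from ≥3 concentrations when above 50 µM.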

The next assay deals with Trypanosoma brucei. Briefly: Effective concentration required to block the growth of bloodstream Trypanosoma brucei. Conditions: read-out: ED50 (the source's name). It counts as functional. The gist of the method: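 Bloodstream-form strain 427 trypomastigotes are grown in HMI-9 with 10% FBS at 37 °C, 5% CO₂. Triplicate wells are seeded at 5 × 10³ parasites per well with serially diluted drug. Growth is read with Alamar Blue at 48 h. Assays were run twice.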

A further assay concerns NIH3T3. In words: Effective concentration required to inhibit the growth of murine 3T3 fibroblasts. Format: functional. The following applies: Mus musculus, read-out: ED50 (the source's name).
Another assay has as its system Trypanosoma cruzi. In words: Effective concentration required to inhibit the growth of mammalian stage of Trypanosoma cruzi grown in murine 3T3 fibroblasts. Format: functional. Conditions: read-out: ED50 (the source's name). The gist of the method: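 Tulahuen strain stably carrying E. coli lacZ. Mammalian stages are cocultured with mouse 3T3 fibroblasts in RPMI 1640 with 10% FBS at 37 °C, 5% CO₂. Intracellular growth is followed by a colorimetric β-galactosidase read-out. Assays were run twice.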

Assay [3] is described as follows: In vitro inhibition of Trypanosoma brucei GAPDH. An outline of the steps: as §1
The nature of assay [4]: In vitro inhibition of Trypanosoma cruzi GAPDH. An outline of the steps: as §1

Chain of Glyceraldehyde-3-phosphate dehydrogenase, glycosomal (Q27890 whole entry, looked up): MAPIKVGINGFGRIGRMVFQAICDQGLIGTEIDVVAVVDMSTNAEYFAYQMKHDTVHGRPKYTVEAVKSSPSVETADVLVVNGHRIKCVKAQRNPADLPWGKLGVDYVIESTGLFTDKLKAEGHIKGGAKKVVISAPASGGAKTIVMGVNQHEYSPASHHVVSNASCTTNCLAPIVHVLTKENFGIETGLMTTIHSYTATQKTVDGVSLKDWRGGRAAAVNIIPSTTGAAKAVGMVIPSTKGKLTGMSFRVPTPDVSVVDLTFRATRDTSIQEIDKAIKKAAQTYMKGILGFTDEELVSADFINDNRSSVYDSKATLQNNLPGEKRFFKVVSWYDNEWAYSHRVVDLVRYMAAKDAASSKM

As for `COc1cc(OC)cc(C(=O)N[C@@H]2C(Cn3cnc4c(NCc5cccc(C)c5)ncnc43)OC(CO)[C@@H]2O)c1` (some centres not stated), the half-maximal inhibitory concentration (IC50) in assay [1] was determined as 25 µM.
The same measure, in the same setting: under `COc1cc(OC)cc(C(=O)N[C@@H]2C(Cn3cnc4c(NC5CCCc6ccccc65)ncnc43)OC(CO)[C@@H]2O)c1` (some centres not stated) stands 75 µM; under `O=C(N[C@@H]1[C@H](O)[C@@H](CO)O[C@H]1n1cnc2c(NCc3cccc4ccccc34)ncnc21)c1cccc(O)c1`, 25 µM.
In the case of `COc1cccc(C(=O)N[C@@H]2[C@H](O)[C@@H](CO)O[C@H]2n2cnc3c(NCc4ccc(OC)c5ccccc45)ncnc32)c1`, the 50% inhibitory concentration (IC50) is over 50 µM in assay [2], 6 µM in assay [1], 26 µM in assay [3] and 50 µM in assay [4]. Moreover, the EC50 in the assay with Trypanosoma brucei was 10 µM; in the assay on NIH3T3, 50 µM; in the assay on Trypanosoma cruzi, 12 µM.
For the compound `O=C(N[C@@H]1[C@H](O)[C@@H](CO)O[C@H]1n1cnc2c(NCc3cc(O)cc4ccccc34)ncnc21)c1cccc(Cl)c1`, the IC50 in assay [2] was over 50 µM; in assay [1], 4 µM; in assay [3], 25 µM; in assay [4], 12 µM. The figures for the EC50 in the assay with Trypanosoma brucei, in the assay with NIH3T3 and in the assay with Trypanosoma cruzi were 16 µM, over 50 µM and 30 µM, respectively.
Consider `COc1cc(OC)cc(C(=O)N[C@@H]2[C@H](O)[C@@H](CO)O[C@H]2n2cnc3c(NCc4cc(OC)cc5ccccc45)ncnc32)c1`, for which the half-inhibitory concentration (IC50) was over 50 µM in assay [2], 2 µM in assay [1], 5 µM in assay [3] and 7 µM in assay [4]. Besides, the values for the EC50 with Trypanosoma brucei, in the assay with NIH3T3 and with Trypanosoma cruzi were 35 µM, over 50 µM and 35 µM, respectively.
In the case of `COc1cc(C(=O)N[C@@H]2[C@H](O)[C@@H](CO)O[C@H]2n2cnc3c(NCc4cccc5ccccc45)ncnc32)ccc1OC(C)=O`, in assay [1], the half-maximal inhibitory concentration (IC50) is 10 µM.
On to `O=C(N[C@@H]1[C@H](O)[C@@H](CO)O[C@H]1n1cnc2c(NCc3cccc4ccccc34)ncnc21)c1cc(O)cc(O)c1`, for which the IC50 in assay [2] is over 50 µM; in assay [1], 5 µM; in assay [3] it was 26 µM; in assay [4], 14 µM. The values for the EC50 in the assay with Trypanosoma brucei, in the assay with NIH3T3 and in the assay on Trypanosoma cruzi were 50 µM, over 50 µM and over 50 µM, respectively.
For `COc1cccc(C(=O)N[C@@H]2[C@H](O)[C@@H](CO)O[C@H]2n2cnc3c(NCc4cccc5ccccc45)ncnc32)c1`, the IC50 is over 50 µM in assay [2], 6 µM in assay [1], 25 µM in assay [3] and 12 µM in assay [4]. In addition, the values for the EC50 in the assay with Trypanosoma brucei, with NIH3T3 and in the assay on Trypanosoma cruzi were 18 µM, 40 µM and 10 µM, respectively.
As for `COc1cc(C(=O)N[C@@H]2[C@H](O)[C@@H](CO)O[C@H]2n2cnc3c(NCc4cccc5ccccc45)ncnc32)ccc1O`, in assay [1], the IC50 stood at 10 µM.
`O=C(N[C@@H]1[C@H](O)[C@@H](CO)O[C@H]1n1cnc2c(NCc3cccc4ccccc34)ncnc21)c1cccc(Cl)c1` yielded a half-maximal inhibitory concentration (IC50) in assay [1] of 6 µM.
With `COc1ccc(C(=O)N[C@@H]2[C@H](O)[C@@H](CO)O[C@H]2n2cnc3c(NCc4cccc5ccccc45)ncnc32)cc1O`, in assay [1], 37 µM corresponded to half-maximal inhibition (IC50). Compared with the last compound, the IC50 is about 6.2-fold higher.
As for `COc1cc(OC)cc(C(=O)N[C@@H]2C(Cn3cnc4c(NC(c5ccccc5)c5ccccc5)ncnc43)OC(CO)[C@@H]2O)c1` (some centres not stated), the concentration for half-maximal inhibition (IC50) in assay [1] stood at 55 µM.
Compound `COc1cc(OC)cc(C(=O)N[C@@H]2C(Cn3cnc4c(NCc5ccccc5)ncnc43)OC(CO)[C@@H]2O)c1` (some centres not stated) came in with an IC50 in assay [1] of 20 µM. Compared with the last compound, the IC50 is about 2.8-fold lower.
Consider `COc1cccc(C(=O)N[C@@H]2[C@H](O)[C@@H](CO)O[C@H]2n2cnc3c(NCc4cc(O)cc5ccccc45)ncnc32)c1`, for which the IC50 in assay [2] was over 50 µM; in assay [1] it was 6 µM; in assay [3] it was 25 µM; in assay [4], 12 µM. Further, the EC50 in the assay on Trypanosoma brucei was 35 µM; in the assay with NIH3T3, over 50 µM; in the assay with Trypanosoma cruzi it was over 50 µM.
Turning to `COc1cc(CNc2ncnc3c2ncn3[C@@H]2O[C@H](CO)[C@@H](O)[C@H]2NC(=O)c2cc(Cl)cc(Cl)c2)c2ccccc2c1`, the IC50 in assay [2] was over 50 µM; in assay [1] it was 25 µM; in assay [3], 45 µM; in assay [4], 40 µM. For the same compound, the EC50 in the assay on Trypanosoma brucei stood at 16 µM; in the assay on NIH3T3, 32 µM; with Trypanosoma cruzi it was 16 µM.
`COc1cc(OC)cc(C(=O)N[C@@H]2C(Cn3cnc4c(N)ncnc43)OC(CNC(=O)C(c3ccccc3)c3ccccc3)[C@@H]2O)c1` (some centres not stated) returned an IC50 in assay [1] of 60 µM.
Regarding `CC(=O)Oc1ccc(C(=O)N[C@@H]2[C@H](O)[C@@H](CO)O[C@H]2n2cnc3c(NCc4cccc5ccccc45)ncnc32)cc1`, in assay [1], the IC50 came out at 100 µM.
Consider `O=C(N[C@@H]1[C@H](O)[C@@H](CO)O[C@H]1n1cnc2c(NCc3cccc4ccccc34)ncnc21)c1ccc(O)c(O)c1`, for which, in assay [1], half-maximal inhibition (IC50) was put at 18 µM.
In assay [1], `Nc1ncnc2c1ncn2C1O[C@H](CNC(=O)CC2CCCCC2)[C@@H](O)[C@H]1O` (some centres not stated) displayed an IC50 of 250 µM. This IC50 lies about 14-fold higher than the previous one.
Still for that read-out and setting: under `CN(C)c1cccc(C(=O)N[C@@H]2[C@H](O)[C@@H](CO)O[C@H]2n2cnc3c(NCc4cccc5ccccc45)ncnc32)c1` stands 25 µM; under `COc1ccc(C(=O)N[C@@H]2[C@H](O)[C@@H](CO)O[C@H]2n2cnc3c(NCc4cccc5ccccc45)ncnc32)cc1`, 100 µM.
In assay [2], `O=C(Cn1ccnc1[N+](=O)[O-])NCc1ccccc1` [BENZNIDAZOLE] yielded an IC50 of over 50 µM. In addition, the EC50 with NIH3T3 is over 50 µM; with Trypanosoma cruzi, 0.5 µM.
Turning to `COc1cc(OC)cc(C(=O)N[C@@H]2[C@H](O)[C@@H](CO)O[C@H]2n2cnc3c(NCc4cc(O)cc5ccccc45)ncnc32)c1`, the half-maximal inhibitory concentration (IC50) in assay [2] was over 50 µM; in assay [1], 2 µM; in assay [3], 8 µM; in assay [4], 10 µM. Also, the EC50 in the assay with Trypanosoma brucei is 38 µM; in the assay on NIH3T3 it was over 50 µM; in the assay with Trypanosoma cruzi, over 50 µM.
As for `COc1cc(OC)cc(C(=O)N[C@@H]2C(Cn3cnc4c(Nc5ccc6ccccc6c5)ncnc43)OC(CO)[C@@H]2O)c1` (some centres not stated), 60 µM corresponded to half-maximal inhibition in assay [1] (IC50).
In the case of `CC(=O)Oc1cc(OC(C)=O)cc(C(=O)N[C@@H]2[C@H](O)[C@@H](CO)O[C@H]2n2cnc3c(NCc4cccc5ccccc45)ncnc32)c1`, the IC50 in assay [2] was over 50 µM; in assay [1] it was 10 µM; in assay [3], 14 µM; in assay [4], 12 µM. For the same compound, the EC50 in the assay on Trypanosoma brucei, in the assay on NIH3T3 and with Trypanosoma cruzi was over 50 µM throughout.
As for `COc1cc(OC)cc(C(=O)N[C@@H]2[C@H](O)[C@@H](CO)O[C@H]2n2cnc3c(NCc4cccc5ccccc45)ncnc32)c1`, the IC50 was over 50 µM in assay [2], 2 µM in assay [1], 7 µM in assay [3] and 7 µM in assay [4]. In addition, the EC50 with Trypanosoma brucei worked out at 17 µM; in the assay on NIH3T3, 40 µM; in the assay on Trypanosoma cruzi it was 8 µM.
In the case of `COc1cccc(C(=O)N[C@@H]2[C@H](O)[C@@H](CO)O[C@H]2n2cnc3c(NCc4cc(OC)cc5ccccc45)ncnc32)c1`, the IC50 is over 50 µM in assay [2], 3 µM in assay [1], 12 µM in assay [3] and 12 µM in assay [4]. Further, the EC50 in the assay with Trypanosoma brucei was 31 µM; in the assay on NIH3T3, over 50 µM; with Trypanosoma cruzi, 20 µM.
`O=C(N[C@@H]1[C@H](O)[C@@H](CO)O[C@H]1n1cnc2c(NCc3cccc4ccccc34)ncnc21)c1cc(Cl)cc(Cl)c1`: the IC50 is over 50 µM in assay [2], 12 µM in assay [1], 100 µM in assay [3] and 75 µM in assay [4]. Further, the EC50 with Trypanosoma brucei worked out at 5 µM; in the assay with NIH3T3, 35 µM; in the assay with Trypanosoma cruzi it was 7 µM.
In turn, `COc1cc(OC)cc(C(=O)N[C@@H]2C(Cn3cnc4c(NCc5ccccc5Sc5ccccc5CO)ncnc43)OC(CO)[C@@H]2O)c1` (some centres not stated) registered a 50% inhibitory concentration (IC50) in assay [1] of 75 µM.
Still for that read-out and setting: under `COc1cc(OC)cc(C(=O)N[C@@H]2C(Cn3cnc4c(NCc5ccccc5C)ncnc43)OC(CO)[C@@H]2O)c1` (some centres not stated) stands 25 µM.
Same read-out and setting: to `Nc1ncnc2c1ncn2C1O[C@H](CNC(=O)C(c2ccccc2)c2ccccc2)[C@@H](O)[C@H]1O` (some centres not stated) belongs 250 µM.
Compound `O=C(N[C@@H]1[C@H](O)[C@@H](CO)O[C@H]1n1cnc2c(NCc3cccc4ccccc34)ncnc21)c1ccc(Cl)cc1` returned a concentration for half-maximal inhibition (IC50) in assay [1] of 100 µM.
In assay [1], `COc1cc(OC)cc(C(=O)N[C@@H]2C(Cn3cnc4c(N)ncnc43)OC(CNC(=O)CC3CCCCC3)[C@@H]2O)c1` (some centres not stated) gave an IC50 of 100 µM.
In assay [1], `CC(=O)Oc1cccc(C(=O)N[C@@H]2[C@H](O)[C@@H](CO)O[C@H]2n2cnc3c(NCc4cccc5ccccc45)ncnc32)c1` showed a 50% inhibitory concentration (IC50) of 50 µM.
Consider `COc1ccc(C(=O)N[C@@H]2[C@H](O)[C@@H](CO)O[C@H]2n2cnc3c(NCc4cccc5ccccc45)ncnc32)cc1OC(C)=O`, for which, in assay [1], the half-inhibitory concentration (IC50) turned out to be 78 µM.
In the case of `CC(=O)Oc1ccc(C(=O)N[C@@H]2[C@H](O)[C@@H](CO)O[C@H]2n2cnc3c(NCc4cccc5ccccc45)ncnc32)cc1OC(C)=O`, the 50% inhibitory concentration (IC50) in assay [1] stood at 25 µM.
Same read-out and setting: under `O=C(N[C@@H]1[C@H](O)[C@@H](CO)O[C@H]1n1cnc2c(NCc3cccc4ccccc34)ncnc21)c1ccc(O)cc1` stands 80 µM.
